Experiments:
H4IIE cells [1] = conditions: 24-h exposure, GST leakage, n=3 replicates
H4IIE cells [2] = conditions: 24-h exposure, n=7 replicates
H4IIE cells [3] = conditions: for Cell number (cell mass) TC50: 24-h exposure, n=7 replicates
P-glycoprotein (PgP) = assay: P-glycoprotein binding using the MTT assay with and without cyclosporin A; conditions: 50 μM, 24-h exposure, n=7; for % Control (compound+CSA): with CSA; for % Control (compound): without CSA
[4] = Solubility in culture medium; type: physicochemical; conditions: for soluble up to and including: culture medium with 10% bovine serum and 10% calf serum, 37°C
H4IIE cells [5] = assay: CTox ranking; type: cell-based, rat; conditions: generated from TC50 values by proprietary algorithm
HT22 cells [6] = conditions: cited from earlier work
[7] = Metabolic stability in rat microsomes; type: in vitro ADME; conditions: 1 μM; for metabolic stability (in words): male Sprague–Dawley rat microsomal preparation; for percent of parent remaining: HPLC/MS
Outline: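 Incubated at 1 μM for 30 min at 37°C with pooled liver microsomes from non-induced male Sprague–Dawley rats. Parent loss measured by HPLC-MS on a C18 column at 50°C (water/0.1% formic acid; acetonitrile/0.07% formic acid). Triplicate percent parent remaining; ranked low (100–65%), moderate (65–45%) or high (<45%) metabolism.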

rat cognition assay = conditions: 10 mg/kg by gavage; cited from earlier work
[8] = tested on: rabbit embolic stroke model; conditions: cited from earlier work
H4IIE cells [9] = assay: Lipid peroxidation measured as 8-isoprostane; type: cell-based, rat; conditions: 1–300 μM
HT22 cells [10] = conditions: read-out: EC50 neuroprotection, glutamate (5 mM); cited from earlier work
H4IIE cells [11] = assay: Intracellular glutathione; type: cell-based, rat; conditions: for GSH content TC50: 24-h exposure; for effect on intracellular GSH content: 1–300 μM
[12] = 100 mg/kg single bolus injection

Structure (SMILES)	MemTox TC50 (H4IIE cells [1])	Cell number (cell mass) TC50 (H4IIE cells [3])	% Control (compound+CSA) (P-glycoprotein (PgP))	% Control (compound) (P-glycoprotein (PgP))	soluble up to and including [4]	CTox value (sustained concentration expected to produce toxicity in a rat 14-day repeat dose study) (H4IIE cells [5])	metabolic stability (in words) [7]	percent of parent remaining ([7]; rat microsomes, 30 min at 37°C)	effect on 8-isoprostane (lipid peroxidation) (H4IIE cells [9])	GSH content TC50 (H4IIE cells [11])	effect on intracellular GSH content (H4IIE cells [11])	other results
COc1cc(C=Cc2cc(/C=C/c3ccc(O)c(OC)c3)nn2-c2ccccc2)ccc1O [CNB-001]	193 µM	88 µM	79.0%	79.9%	≥ 100 µM	42 µM	metabolically unstable	42%	did not have any effect	76 µM		MTT TC50 (H4IIE cells [2]): 131 µM; solubility at 300 μM ([4]; culture medium, 300 μM): not completely soluble; effect on GSH levels in HT22 cells (HT22 cells [6]): no effect; concentration with apparent inhibition of EROD activity (Cytochrome P450 1A1/2; Fig. 2): above 10 μM; IC50 (Cytochrome P450 1A1/2; read-out: EROD activity inhibition IC50, H4IIE cells): ~25 µM; metabolism ranking ([7]; rat microsomes, 30 min at 37°C): high (<45% as high); object recognition index (rat cognition assay): significantly increased; acute toxicity [8, 12]: without any signs of acute toxicity; behavior [8, 12]: significant behavioral improvement; EC50 (HT22 cells [10]): 0.7 µM
CC(C)(C)[N+]([O-])=Cc1ccc(S(=O)(=O)[O-])cc1S(=O)(=O)[O-].[Na+].[Na+] [NXY-059, Disodium 4-[[(1,1,-dimethylethyl)imino]methyl]benzene-1,3-disulfonate N-oxide]	>300 µM	>300 µM	93.6%	100.0%	≥ 300 µM	> 300 µM	very stable metabolically	93%	no effect	> 300 µM	no effect	maximum therapeutic window ([8]; time following embolization): 1 h
CC1=NN(c2ccccc2)C(=O)C1 [Radicut, 3-Methyl-1-phenyl-2-pyrazolin-5-one]	>300 µM	>300 µM	94.8%	95.9%		> 300 µM	metabolically unstable	28%	no effect	> 300 µM	no effect	decrease in cell proliferation (H4IIE cells [3]; 300-μM exposure): 30%; solubility [4]: ≥ 300 µM; time of administration following embolization at which still active [8]: 3 h
